Screening data as filed in PubChem BioAssay.
Runt-CBFb FRET: blocks binding of human RUNX1 Runt domain to CBFb. Q01196+Q13951. Cerulean-Runt/Venus-CBFb FRET ratio 530/480, 1 h. inhibition, % at 20 µM. actives 0.46% (n = 220,000). AID 1496;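 active = inhibition over about 50% at 20 µM in the single-dose screen, limit read from the data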
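Doses: 20 µM compound in 1% DMSO | Material: Cerulean-labeled Runt domain protein | Amount: Each fluorescent fusion protein 100 nM | Schedule: Two 1 h room-temperature incubations shielded from light | Measured by: FRET fluorescence | Evaluation: Loss of energy transfer signal | Controls: Unlabeled CBFb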
Runt-SMMHC FRET: inhibitors of human RUNX1 Runt domain binding to CBFb-SMMHC. Q01196+Q13951. Cerulean-Runt/Venus-CBFb-SMMHC FRET ratio 530/480, 1 h. inhibition, % at 20 µM. actives 0.74% (n = 220,000);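 active = mean inhibition across duplicate retests at 20 µM reaching about 50%, limit read from the data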;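 note: inhibitors lower the FRET ratio by blocking Runt binding to CBFb-SMMHC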
RanGTP-Impb inh: disruptors of Ran-importin-beta complex formation – biochemical, FRET, CFP-Ran, YFP-importin-beta, homogeneous, primary screen; cell-free CFP-Ran/YFP-importin-beta FRET ratio; inhibition, % (concentration not given with the values); actives 1.1% (n = 300,000); AID 2216;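 active = more than half of the replicate wells show a fall in the fluorescence ratio signal beyond about 16%, limit read from the data, passing the limit was not always enough; inconclusive = exactly half of the replicate wells pass the set limit; inactive = fewer than half of replicates pass the limit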
PfM18AAP inh-1: PfM18AAP enzyme inhibition | recombinant PfM18AAP, H-Glu-NHMec fluorogenic cleavage | inhibition, % at 7.35 µM | actives 1.2% (n = 290,000) | AID 1822;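 active = inhibition above the campaign mean inhibition over all tested compounds plus 3 SD, cut at about 28% in these data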
Hck-Nef inh: blocks Nef-activated human Hck kinase | Recombinant Hck-YEEI plus Nef, Z-Lyte FRET kinase assay | inhibition, % at 20 µM | P08631 | actives 0.68% (n = 220,000);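 active = Hck-Nef kinase inhibition above about 50%, limit read from the data; inactive = inhibition below that limit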
RBBP9 inhibitor: blocks human serine hydrolase RBBP9 | recombinant RBBP9, FP-Rh probe fluorescence polarization | O75884 | inhibition, % at 7.94 µM | actives 0.2% (n = 220,000);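 active = inhibition above the campaign mean of all tested compounds plus 3 SD, cut at about 14% in these data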
Target sequence (O75884 whole entry, looked up): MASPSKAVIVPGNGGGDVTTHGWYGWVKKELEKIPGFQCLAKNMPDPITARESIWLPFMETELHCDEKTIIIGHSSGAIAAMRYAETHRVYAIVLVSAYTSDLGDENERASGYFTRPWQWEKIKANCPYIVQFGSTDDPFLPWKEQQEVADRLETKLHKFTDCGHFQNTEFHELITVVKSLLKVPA
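system = RBBP9 protein | input = RBBP9 at 2.5 µM in dispensed solution, before mixing | measured by = fluorescence polarization (mP), excitation 525 nm, emission 598 nm | incubation = enzyme-compound preincubation 30 min, then probe labeling 45 min, 25 °C | buffer or medium = Tris-NaCl-Pluronic buffer, pH 8.0 | compound = single dose 7.94 µM | also added = FP-Rh probe, 375 nM dispensing solution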
PfM18AAP inh-2: PfM18AAP inhibition, confirmation | actives 28% (n = 2,400) | recombinant PfM18AAP, H-Glu-NHMec fluorogenic cleavage | shares compounds with PfM18AAP inh-1 | inhibition, % at 7.35 µM | AID 2170;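 active = mean inhibition over replicate wells above the hit cutoff set for the earlier primary screen, cut at about 29% in these data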
CTSL1 confirm: counter-screen for PFM18AAP inhibitors: confirmation of human cathepsin L inhibitors | shares compounds with PfM18AAP inh-1 | purified cathepsin L1, Z-Leu-Arg-MCA fluorescence | inhibition, % at 5.96 µM | 2,400 tested, under 10 active;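 active = average inhibition across replicates above the hit cutoff set in the earlier primary screen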
Target sequence (P07711 whole entry, looked up): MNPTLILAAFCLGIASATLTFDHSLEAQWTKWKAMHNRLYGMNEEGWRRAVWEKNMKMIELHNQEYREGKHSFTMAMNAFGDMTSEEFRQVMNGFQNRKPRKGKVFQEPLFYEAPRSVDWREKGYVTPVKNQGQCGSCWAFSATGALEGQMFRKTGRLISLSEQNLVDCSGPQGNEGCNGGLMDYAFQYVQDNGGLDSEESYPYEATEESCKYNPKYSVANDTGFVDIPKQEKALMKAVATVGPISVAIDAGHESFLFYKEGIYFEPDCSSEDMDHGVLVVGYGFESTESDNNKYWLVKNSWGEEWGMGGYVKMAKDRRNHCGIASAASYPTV
Numbers stand for hits; i = inactive; ? = inconclusive; nt = no result given. Most compounds without a hit are left out; they make up all but 2.9% or so of the library.

SMILES	Runt-CBFb FRET	Runt-SMMHC FRET	RanGTP-Impb inh	PfM18AAP inh-1	Hck-Nef inh	RBBP9 inhibitor	PfM18AAP inh-2	CTSL1 confirm
COc1ccc(-c2csc3ncnc(N4CCN(c5ccccc5)CC4)c23)cc1	nt	nt	i	i	nt	nt	nt	nt
O=C(CC(C(=O)O)P(=O)(c1ccccc1)c1ccccc1)c1ccccc1 (stereo unspecified)	i	i	i	i	i	i	nt	nt
Cc1ccc(C)c(NC(=O)CCN2C(=O)[C@@H]3Cc4ccccc4CN3C2=O)c1	nt	nt	i	i	nt	nt	nt	nt
Cc1cc(NC(=O)COc2ccccc2)ccc1Cl	nt	nt	i	i	nt	nt	nt	nt
Clc1ccc(N=c2ssnc2Cl)nc1	nt	nt	i	39	i	i	i	i
COc1ccc(C(=O)NCCCCCC(=O)N/N=C/c2ccco2)cc1OC	i	i	i	i	i	i	nt	nt
NC(=O)NNc1ncc(C(F)(F)F)cc1Cl	i	i	i	45.3	i	i	36.0	i
CCCCCCNC(=O)c1c(N)n(/N=C/c2ccco2)c2nc3ccccc3nc12	nt	nt	nt	i	i	i	nt	nt
COc1ccc(-n2nc(C(=O)N(C)C)nc2-c2ccccc2)cc1	nt	nt	i	i	nt	nt	nt	nt
CN(CC1CCCO1)S(=O)(=O)c1ccc(C(=O)Nc2nnc(-c3ccccc3)o2)cc1 (stereo unspecified)	nt	nt	i	i	nt	nt	nt	nt
CCn1c(C)nc2cc(C(=O)N/N=C/c3cccc(OC)c3O)ccc21	i	i	i	i	i	i	nt	nt
O=C(O)c1ccc(NC(=O)c2cccc(S(=O)(=O)Nc3ccc(C(=O)O)cc3)c2)cc1	nt	nt	i	i	nt	nt	nt	nt
O=[N+]([O-])c1ccc(N/N=C/c2c[nH]c3ccccc23)cc1	i	i	i	37.0	i	i	i	i
Cc1cc(F)ccc1S(=O)(=O)Nc1ccccc1C(=O)NCc1ccccn1	i	i	i	i	i	i	nt	nt
O=C(c1ccccn1)N1CCCC(N2CCN(c3ccccc3)CC2)C1 (stereo unspecified)	nt	nt	i	i	nt	nt	nt	nt
CCN(C(=O)Cn1c(=O)oc2ccccc21)c1ccc(C)c(C)c1	nt	nt	i	i	nt	nt	nt	nt
O=C(Nc1cccc(Cl)c1Cl)Nn1cnnc1	nt	nt	i	84	nt	nt	77	i
O=C(c1cnn2ccccc12)N1CCN(C2CCCCC2)CC1	i	i	i	i	i	i	nt	nt
CC1(C)Cc2c(sc3nc(=S)[nH]c(N)c23)CO1	nt	nt	i	32.5	nt	nt	i	i
Cc1cc(=S)[nH]c(=S)[nH]1	i	i	i	38	i	i	i	i
COc1cc(-c2nc(-c3ccc4c(c3)-c3ccccc3S4(=O)=O)c(-c3ccccc3)[nH]2)cc(OC)c1OC	i	i	i	i	i	i	nt	nt
C=CCSc1nc(C)cc(C(=O)OCC)c1C#N	i	i	i	i	i	i	nt	nt
C/C(N)=C(/C#N)C(=O)COc1ccc(Cl)cc1Cl	i	i	?	i	i	i	nt	nt
Cc1ccc(/C=c2\sc3n(c2=O)CN(c2cccc(Br)c2)CN=3)o1	i	i	i	37.3	i	i	i	i
Cn1cc(CCC(=O)NCCCc2ccccc2)c2ccccc21	nt	nt	i	i	nt	nt	nt	nt
SMILES	Runt-CBFb FRET	Runt-SMMHC FRET	RanGTP-Impb inh	PfM18AAP inh-1	Hck-Nef inh	RBBP9 inhibitor	PfM18AAP inh-2	CTSL1 confirm
Cc1cc(C)nc(NNC2=CC(=[N+]3CCCCC3)CC(C)(C)C2)n1	i	i	i	56	i	i	40	i
COc1ccc(N2CCN(C(=O)CCC(=O)N3CC(C)Oc4ccc(C)cc43)CC2)cc1 (stereo unspecified)	nt	nt	i	i	nt	nt	nt	nt
Cc1ccc(N(CC(=O)Nc2c(C)n(C)n(-c3ccccc3)c2=O)S(C)(=O)=O)c(C)c1	i	i	?	i	i	i	nt	nt
Cc1cccc(C)c1NC(=S)NCCc1ccc(O)c(O)c1	i	i	i	73	i	i	50	i
S=C1NC(c2ccccc2)N2C(=S)NC(c3ccccc3)N12 (stereo unspecified)	i	i	i	38.1	i	i	i	i
CCOC(=O)c1c(N)n(-c2ccc(N)cc2)c2nc3ccccc3nc12	i	i	i	i	i	i	nt	nt
Cc1ccccc1NC(=S)N(C)CCc1ccccn1	i	i	i	i	i	i	nt	nt
COC(=O)c1ccc(CN2CCCC(C(=O)c3ccccc3OC)C2)cc1 (stereo unspecified)	nt	nt	i	i	nt	nt	nt	nt
CC(NC(=O)CCN1C(=O)c2ccccc2C1=O)c1ccccc1 (stereo unspecified)	nt	nt	?	i	nt	nt	nt	nt
O=C(c1ccccc1)N1CCN(c2ccc([N+](=O)[O-])c(NCc3cccnc3)c2)CC1	i	i	i	44	i	i	i	i
S=C(Nc1ccc(Cl)cc1Cl)Nn1cnnc1	i	i	i	79	i	i	77	i
COc1ccc(OC)c(S(=O)(=O)Nc2ccc(O)c(Sc3ncn[nH]3)c2)c1	i	i	i	64	i	i	36	i
CCN1/C(=C2/SC(=S)N(C)C2=O)C=Cc2cc(C)ccc21	nt	nt	i	nt	nt	nt	nt	nt
O=c1cc(-c2ccc([N+](=O)[O-])cc2)c2ccc(O)cc2o1	i	i	i	i	i	i	nt	nt
COc1cccc(C(=S)N2CCCC2)c1OC	nt	nt	i	39	nt	nt	i	i
O=c1c2ccccc2cnn1Cc1n[nH]c(=S)n1-c1ccc(Cl)cc1	i	i	i	34.9	i	i	i	i
O=C(O)CCC(=O)Nc1ccc(Cc2ccc(NC(=O)CCC(=O)O)c(O)c2)cc1O	i	i	i	57.5	i	i	i	i
Nc1cc(C(=O)O)ccc1Nc1ccccc1	i	i	i	54	i	i	i	i
O=S(=O)(Nc1ccc2c(c1)nc1n2CCN(Cc2ccccc2)C1)c1ccccc1	i	i	i	59.7	i	i	i	i
Cc1ccc(C(=O)NC(=S)NNC(=O)CCN2CCOCC2)cc1	i	i	i	38	i	i	i	i
O=C(Nc1ccc(Br)cc1)Nn1cnnc1	nt	nt	i	73.3	nt	nt	56.3	i
CCOC(=O)c1c(NC(=S)N2CCN(C)CC2)sc2c1CCN(C(=O)OCC)C2	i	i	i	i	i	i	nt	nt
Cc1[nH]c2c(C)cccc2c(=O)c1CN1CCCCCC1	nt	nt	i	i	nt	nt	nt	nt
O=[N+]([O-])c1cccc(-c2cn(-c3ccccc3)c(=S)[nH]2)c1	i	i	i	50.0	i	i	50.2	i
COc1cccc(/C=N/NC(=O)c2cccc3ccccc23)c1OC	nt	nt	i	nt	nt	nt	nt	nt
SMILES	Runt-CBFb FRET	Runt-SMMHC FRET	RanGTP-Impb inh	PfM18AAP inh-1	Hck-Nef inh	RBBP9 inhibitor	PfM18AAP inh-2	CTSL1 confirm
O=[N+]([O-])c1ccc(-c2cn(-c3ccccc3)c(=S)[nH]2)cc1	i	i	i	i	i	i	nt	nt
Cc1cc(C(=O)N/N=C2\CC(=O)CC(C)(C)C2)c2ccccc2n1	i	i	i	i	i	i	nt	nt
CCOc1ccc(Nc2ncnc3c2cnn3-c2ccccc2)cc1	i	i	i	i	i	i	nt	nt
Cc1cc(C)c2c(N)c(C(=O)NCc3ccco3)sc2n1	i	i	i	35.6	i	i	i	i
O=C(NNc1nc2c(F)cccc2s1)c1ccccc1	i	i	?	42.9	i	i	i	i
NC(=O)c1cc(S(=O)(=O)NCCc2ccc(Cl)cc2)cs1	nt	nt	i	i	nt	nt	nt	nt
Cc1cc(C)c2nc(NNC(=O)c3ccc(S(=O)(=O)N4CCCCC4)cc3)sc2c1	i	i	i	36	i	i	i	i
